Results: ChEMBL document CHEMBL1150058, “Gigantetronenin and gigantrionenin: novel cytotoxic acetogenins from Goniothalamus giganteus” (J Nat Prod, 1992)
Values after ≈ are worked out from the molar mass of the structure shown.

Legend:
[1] = system: A549; assay: Cytotoxicity against human A549 cells; assay type: functional; details: for EC50: Homo sapiens, A549, read-out: ED50 (the source's name)
Procedure, shortened: (§1)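 Cultured human tumour lines (A-549 lung carcinoma, MCF-7 breast carcinoma, HT-29 colon adenocarcinoma) were tested at the Purdue Cell Culture Laboratory by standard protocols, with adriamycin as positive control.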

[2] = system: MCF7; assay: Cytotoxicity against human MCF7 cells; assay type: functional; details: read-out: ED50 (the source's name); procedure, shortened: as §1
[3] = system: HT-29; assay: Cytotoxicity against human HT-29 cells; assay type: functional; details: read-out: ED50 (the source's name); procedure, shortened: as §1
[4] = Toxicity in brine shrimp; assay type: organism-based; details: artemia, in vivo

SMILES	EC50 [1] [µg/mL]	EC50 [2] [µg/mL]	EC50 [3] [µg/mL]	LC50 [4] [µg/mL]	ED50 [1] [×10⁻⁴ ug/ml]
CCCCCCCCCCCC/C=C\CC[C@@H](OC(C)=O)[C@@H](CC[C@H](OC(C)=O)[C@@H]1CC[C@@H](CCCCCCCC2=CC(C)OC2=O)O1)OC(C)=O (stereo not given in full)	0.359 (≈ 0.49 µM)	24.9 (≈ 33.9 µM)	0.0667 (≈ 0.091 µM)		
CCCCCCCCCCCC[C@@H](OC(C)=O)[C@H]1CC[C@H]([C@@H](CCCCCC[C@H](CCCCC[C@H](CC2=C[C@H](C)OC2=O)OC(C)=O)OC(C)=O)OC(C)=O)O1	0.17 (≈ 0.214 µM)	90.4 (≈ 114 µM)	14.9 (≈ 18.7 µM)		
CCCCCCCCCCCC/C=C\CC[C@@H](OC(C)=O)[C@@H](CC[C@H](OC(C)=O)[C@@H]1CC[C@@H](CCCCCC(CC2=CC(C)OC2=O)OC(C)=O)O1)OC(C)=O (stereo not given in full)	0.96 (≈ 1.21 µM)	5.97 (≈ 7.55 µM)	1.6 (≈ 2.02 µM)		
CCCCCCCCCCCC[C@H](O)[C@@H]1CC[C@@H]([C@@H](O)CCCCCCC(O)CCCCC[C@@H](O)CC2=C[C@H](C)OC2=O)O1 (stereo not given in full) [ANNOMONTACIN]				12.5 (≈ 20 µM)	
COc1cccc2c1C(=O)c1c(O)c3c(c(O)c1C2=O)C[C@@](O)(C(=O)CO)C[C@@H]3O[C@H]1C[C@H](N)[C@H](O)[C@H](C)O1 [DOXORUBICIN]		0.0108 (≈ 0.0199 µM)	0.00483 (≈ 0.00889 µM)	8 (≈ 14.7 µM)	2.37
CCCCCCCCCCCCCCC(O)C(O)CC[C@H](O)[C@H]1CC[C@H](CCCCC[C@@H](O)CC2=C[C@H](C)OC2=O)O1 (stereo not given in full) [GIGANTETRONENIN]	0.00471 (≈ 0.00789 µM)			9.4 (≈ 15.7 µM)	
CCCCCCCCCCCC/C=C\CC[C@@H](O)[C@H](O)CC[C@H](O)[C@@H]1CC[C@@H](CCCCCCCC2=C[C@H](C)OC2=O)O1 [GIGANTRIONENIN]	0.00394 (≈ 0.00649 µM)	8.06 (≈ 13.3 µM)	0.00292 (≈ 0.00481 µM)	13.9 (≈ 22.9 µM)	
